Only some compounds are listed: those with a hit (about 1.5% of all), similar ones and a draw of the others.
PPC-1+TRAIL kill = compounds killing PPC-1 cancer cells with TRAIL present (potentiator screen, no TRAIL-free arm); cell killing (% activity), % at 4 µM or 5 µM; 220,000 tested, 0.41% active; AID 1443; PPC-1 cells + TRAIL, ATPLite viability luminescence;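 active = cell killing above 50% in the first pass at 4 µM, then a duplicate retest at 5 µM averaging 50% or more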;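 note: plate controls were cells with TRAIL plus DMSO for no effect and medium-only wells lacking cells for full effect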
C8 TRAIL sens = sensitizes caspase-8 expressing cells to TRAIL | 360,000 tested, 1% active | inhibition (viability loss, TRAIL sensitization), % at 10 µM | NB7+C8 cells + TRAIL, ATPlite viability luminescence;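 active = compounds causing at least 50% loss of cell viability in the single-dose screen, relative to plate controls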
FLuc stim CS = affects firefly luciferase, flagging false hits in luciferase stimulation screens; P08659; ATPlite luciferase biochemical, luminescence, 10 min; 0 = ATP-free wells, 1 = DMSO control; activation factor at 10 µM; 200,000 tested, under 10 active; AID 1027;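 active = luciferase activation factor, scaled between plate controls, of at least 2 with compound at 10 µM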
Target sequence (P08659 whole entry, looked up): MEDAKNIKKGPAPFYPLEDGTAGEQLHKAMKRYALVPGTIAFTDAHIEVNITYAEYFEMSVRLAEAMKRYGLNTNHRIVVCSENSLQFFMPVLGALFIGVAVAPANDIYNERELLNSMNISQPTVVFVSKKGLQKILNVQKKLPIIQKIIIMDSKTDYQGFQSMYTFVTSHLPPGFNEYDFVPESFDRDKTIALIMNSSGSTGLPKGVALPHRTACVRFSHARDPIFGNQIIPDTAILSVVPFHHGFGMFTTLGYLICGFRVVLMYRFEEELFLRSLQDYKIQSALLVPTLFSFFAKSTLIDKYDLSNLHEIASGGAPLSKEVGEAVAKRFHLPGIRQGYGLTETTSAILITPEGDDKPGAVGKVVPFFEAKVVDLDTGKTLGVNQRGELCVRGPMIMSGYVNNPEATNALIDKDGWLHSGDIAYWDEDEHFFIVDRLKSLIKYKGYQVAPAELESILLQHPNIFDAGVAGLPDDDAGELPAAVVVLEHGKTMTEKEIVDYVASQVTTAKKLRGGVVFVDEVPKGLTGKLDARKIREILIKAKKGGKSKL
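Assay system: Luciferase/luciferin detection reagent, cell-free biochemical luciferase assay / Read-out: luciferase activation / Benchmarks: No-ATP low control, compound-free enzyme-plus-ATP high control / Medium: PBS buffer for ATP / Detection: luminescence measurement of luciferase light output / Schedule: 10 min at ambient temperature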
FLuc inhib CS = counter-screen for luciferase assay inhibitors: firefly luciferase inhibition; P08659; ATPLite firefly luciferase biochemical luminescence, 10 min; inhibition, % at 10 µM; 200,000 tested, 1.5% active;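 active = inhibition above about 50% when tested at 10 µM, limit read from the data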
Numbers without * were called inactive; nt = not tested or not shown.

SMILES | PPC-1+TRAIL kill | C8 TRAIL sens | FLuc stim CS | FLuc inhib CS
C(C#CCCCCCCCCC[n+]1ccccc1)#CCCCCCCCCC[n+]1ccccc1 | nt | 91* | nt | nt
COC(=O)/C=C1\OCc2ccc(C)cc21 | nt | -2 | nt | nt
CC(Sc1nnc(-c2cccnc2)n1C)C(=O)N1CCOCC1 (stereo unspecified) | nt | 0 | nt | nt
COc1cccc(NC(=O)c2ccc(OC(F)(F)F)cc2)c1 | nt | 49* | nt | nt
CN1C(=O)N(CC(=O)N2CCN(S(=O)(=O)c3ccc4c(c3)CCC4)CC2)C(=O)C12CCCCC2 | nt | 1 | nt | nt
O=c1[nH]c(=O)n(Cc2ccc(Oc3ccccc3)cc2)cc1Br | nt | -8 | nt | nt
CCc1ccc2c(c1)C(=O)c1ccccc1C2=O | 25 | 12 | 0.6 | 36
COc1cc(N(C)C)ccc1C=c1c2ccccc2n2c1cc(-c1ccccc1)[n+]2C | nt | 54* | nt | nt
O=C1Nc2ccccc2N(C(=O)c2ccc3ccccc3c2)C1c1nc2ccccc2[nH]1 (stereo unspecified) | nt | 58* | nt | nt
CCC(CO)NCc1ccc(OCC(=O)Nc2cccc(C(F)(F)F)c2)c(OC)c1 (stereo unspecified) | 52* | 12 | 1.1 | -7
Cc1ccc2c(c1)S/C(=C\c1cccc[n+]1C)N2CCO | nt | 10 | nt | nt
CC1Oc2ccccc2C=C1/C=N/Nc1ccc(C(=O)O)cc1 (stereo unspecified) | -15 | -28 | nt | nt
N#Cc1cccc(CN2CCC(=O)N([C@H](CO)Cc3ccccc3)CC2)c1 | nt | 3 | nt | nt
COc1cc2c(cc1OC)C(c1cc(Br)ccc1F)N(C(=O)CCl)CC2 (stereo unspecified) | nt | 95* | nt | nt
COc1ccc(O)c(/C=N/NC(=S)Nc2cccnc2)c1 | 48 | 65* | 0.6 | 36
COc1ccc2c(n1)Sc1nc3ccccc3nc1N2 | 19 | 77* | nt | nt
CC(=O)Nc1ccc(C=NNc2nnc(NN=Cc3ccc(NC(C)=O)cc3)c3ccccc23)cc1 | nt | 64* | nt | nt
COCCNC(=O)COCc1cc(-c2ccc3c(c2)OCO3)on1 | nt | -16 | nt | nt
COc1ccc(/C=C2\CCc3ccccc3C2=O)cc1O | nt | 66* | nt | nt
C(=N\Nc1nncc2ccccc12)/c1ccccc1 | 27 | 50* | nt | nt
Cc1ccc(-c2nn(-c3ccccc3)cc2NC(=O)CCl)cc1 | 28 | 56* | 0.9 | 6
CC(=O)c1cccc(NC(=O)CN2CCc3cc4c(cc3C2C)OCCCO4)c1 (stereo unspecified) | nt | -7 | nt | nt
Cc1ccc(Nc2nc(C)cs2)cc1 | nt | 21 | 0.5 | 54*
COc1ccc(C2=NS(=O)(=O)N(C)C(C(=O)NCc3ccc4c(c3)OCO4)=C2)cc1OC | nt | -11 | nt | nt
CCOc1ccc2nc(NC(=O)c3cccc(-c4cc5ccccc5oc4=O)c3)sc2c1 | 1 | 71* | 1 | 4
SMILES | PPC-1+TRAIL kill | C8 TRAIL sens | FLuc stim CS | FLuc inhib CS
Cc1cc(C)nc(Nc2n[nH]c(-c3cccc4ccccc34)n2)n1 | 3 | -2 | 1 | -3
O=c1cc(-c2ccccc2)nc2cc(-c3ccc(F)cc3)[nH]n12 | nt | 56* | nt | nt
CCCCCCCCCCCCCCCC[N+](C)(C)CC | nt | 92* | nt | nt
CC(C)(C)OC(=O)N/N=C\c1cccnc1 | 42 | 49 | 0.2 | 78*
Cc1ccc2c(c1C)OC(=O)CC2c1ccccc1 (stereo unspecified) | nt | -1 | nt | nt
CN(c1ccccc1)c1ccc(/C=N/N2CCOCC2)cc1 | 17 | 28 | 0.3 | 70*
CCOc1ccc(-n2nc3cc(C)c(N)cc3n2)cc1 | nt | 59* | nt | nt
COc1cc(NC(=O)Cn2ncc(Cl)c(Cl)c2=O)c(C)cc1[N+](=O)[O-] | 19 | 93* | 1.1 | -5
Cc1nn(CC(=O)NCc2cccs2)c(=O)c2nn(-c3ccccc3)c(C)c12 | nt | 1 | nt | nt
CCN(C(=O)CN1CCCCC1C)c1c(N)n(Cc2ccccc2)c(=O)[nH]c1=O (stereo unspecified) | nt | -6 | nt | nt
CC(=O)Nc1cc(Cl)c(N=Cc2ccc(O)cc2O)cc1Cl | -1 | -2 | 1.1 | -6
Oc1ccc(-c2cnc3ccccc3n2)cc1 | nt | 6 | nt | nt
COc1ccc(C)cc1S(=O)(=O)N1CCCC(C(=O)NCc2ccccn2)C1 (stereo unspecified) | nt | 4 | nt | nt
Cc1cc(C)nc(Nc2n[nH]c(-c3ccccc3Cl)n2)n1 | 26 | 16 | 0.4 | 58*
CCOc1ccc(C(=O)CCC(=O)N(CC)CC(=O)NCc2ccc(Cl)cc2)cc1 | nt | -4 | nt | nt
Cc1ccc(S(=O)(=O)NC(=O)NC2=NC(C)(C)N(c3ccc(Cl)c(Cl)c3)C(N)=N2)cc1 | nt | 82* | nt | nt
Cc1ccc(S(=O)(=O)N2CCOCC2)cc1NC(=O)COC(=O)c1ccc(Br)o1 | nt | -10 | nt | nt
Nc1ccc(C=C2C=Cc3ccccc32)cc1 | nt | 9 | nt | nt
CC(=O)Nc1ccc2c(c1)Cc1c-2cc(Cl)c(NC(C)=O)c1Cl | nt | -4 | nt | nt
Cc1ccc(Nc2nnc(SCC(=O)N(C)C3CCS(=O)(=O)C3)s2)cc1 (stereo unspecified) | 47 | 41 | 0.2 | 76*
COc1ccc(C2CC(c3cccs3)=NN2C(=O)CSC2=NN3CCCC(=O)N=C3S2)cc1 (stereo unspecified) | 14 | 27 | 1.1 | -7
COc1ccc(NC(=O)c2cc(C3CCCCN3S(=O)(=O)c3ccc(C#N)cc3)on2)c(C)c1 (stereo unspecified) | nt | -16 | nt | nt
O=C(Nc1ccc2c(c1)OCCO2)c1ccco1 | 26 | 35 | 0.5 | 50*
CCn1c(C)cs/c1=N\S(=O)(=O)c1ccccc1 | nt | -18 | nt | nt
O=C(CNC(=O)c1cccs1)c1ccc(F)cc1 | 21 | 41 | 0.5 | 52*
SMILES | PPC-1+TRAIL kill | C8 TRAIL sens | FLuc stim CS | FLuc inhib CS
O=C(Nc1ccc(N2CCN(C(=O)c3ccco3)CC2)c(Cl)c1)c1cc2ccccc2o1 | 21 | 61* | 1 | 3
CC(C)CC(=O)Nc1nnc(S(=O)(=O)Nc2ccccc2)s1 | nt | 13 | nt | nt
C/C(=N\NC(=O)COc1ccc(C)cc1C(C)C)c1cc2ccccc2o1 | 16 | 47 | 0.3 | 72*
Cc1ccc(CN=c2c([N+](=O)[O-])nn(-c3cccc(Cl)c3)n2O)cc1 | 20 | 0 | 1 | -1
COc1cccc(C(=O)O/N=C(\N)c2ccccn2)c1OC | nt | 42 | nt | nt
Cc1ccc(C(=O)Nc2ccc3c(c2)OCCO3)c(C)c1 | nt | 87* | nt | nt
Nc1[nH]nc2nc3ccccc3cc12 | -2 | 2 | 0.9 | 6
CC(C)(C)C1CCC(=NNC(=O)c2cc3c(s2)CCCC3)CC1 (stereo unspecified) | -2 | -12 | 1.1 | -9
O=C(/C=C/c1ccc([N+](=O)[O-])cc1)Nc1cccnc1 | 29 | 32 | 0.3 | 65*
CC(=O)Nc1sc(NC(=O)c2ccccc2)nc1-c1cccs1 | 2 | 10 | 1.1 | -6
O=C(Nc1ccc(Cl)c(S(=O)(=O)N2CCOCC2)c1)c1cn2ccccc2n1 | 4 | 15 | 1.1 | -5
Cn1c(=O)c2c(nc(NCc3cccnc3)n2Cc2cccc(C(F)(F)F)c2)n(C)c1=O | 13 | 26 | 1.1 | -7
Brc1cccc(OCCCNC2CCCC2)c1 | nt | 3 | nt | nt
CCN(CC)c1ccc(NC(=O)Nc2ccccc2)cc1 | nt | 59* | nt | nt
